# Rce1 inhib = yeast Ras-converting enzyme inhibition; Q03530; yeast membranes, quenched prenylated peptide cleavage fluorescence; calls only; 0.27% of 290,000 active; AID 2563;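 active = fall in fluorescence gain of 50% or more versus controls, with final raw signal at or below 3038400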;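 also: plate controls were neutral control wells for no effect and wells lacking membranes for full effect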
# Target sequence (Q03530 whole entry, looked up): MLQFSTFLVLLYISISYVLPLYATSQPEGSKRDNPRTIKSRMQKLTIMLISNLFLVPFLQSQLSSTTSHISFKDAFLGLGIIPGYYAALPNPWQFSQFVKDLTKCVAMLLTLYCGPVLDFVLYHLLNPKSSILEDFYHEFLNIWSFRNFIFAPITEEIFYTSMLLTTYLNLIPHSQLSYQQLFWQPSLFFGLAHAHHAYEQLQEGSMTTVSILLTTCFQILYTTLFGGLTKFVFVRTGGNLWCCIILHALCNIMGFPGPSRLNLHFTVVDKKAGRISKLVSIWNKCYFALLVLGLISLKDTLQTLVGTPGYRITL
# TAAR1 ag = human TAAR1 agonism; 0.99% of 360,000 active; Q96RJ0; AID 624467; activation, % at 3 µM; CHO RD-HGA16 TAAR1, Fluo-8 calcium fluorescence; vehicle wells 0%, saturating PEA agonist 100%;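 active = activation above the mean activation of all test compounds in the run plus 3 SD, cut at about 38% in these data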
# Target sequence (Q96RJ0 whole entry, looked up): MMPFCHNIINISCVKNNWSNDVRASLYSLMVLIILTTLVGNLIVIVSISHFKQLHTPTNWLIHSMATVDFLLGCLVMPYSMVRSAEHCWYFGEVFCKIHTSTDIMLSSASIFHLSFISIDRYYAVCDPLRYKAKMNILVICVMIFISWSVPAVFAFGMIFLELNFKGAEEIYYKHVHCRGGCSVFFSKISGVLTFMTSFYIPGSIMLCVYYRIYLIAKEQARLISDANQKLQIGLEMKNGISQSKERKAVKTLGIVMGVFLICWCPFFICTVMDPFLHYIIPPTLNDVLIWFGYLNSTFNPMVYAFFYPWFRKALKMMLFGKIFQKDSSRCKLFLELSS
#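 Test system: RD-HGA16 (CHO) cells co-expressing Gα16 and hTAAR1 / Benchmarks: DMSO vehicle as 0%, PEA at EC100 as 100% / Repeats: no replicates (n 1) / Measure: % activation from peak over basal fluorescence ratio, DMSO-to-PEA scaled / Timing: 17-24 h plating, Fluo-8 75 min 37 °C, 30 min RT / Technique: kinetic Fluo-8 calcium fluorescence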
# Platelet DG rel = modulates dense granule release in human platelets | 0.22% of 300,000 active | inhibition, %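 (compounds screened at 7.5 µM in platelet-rich plasma)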 | human platelet-rich plasma, SFLLRN dense granule ATP release, luminescence;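 active = mean replicate score, as percent of positive control, at or above 50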
# VLA-4 inh = inhibition in a human VLA-4 binding assay; P13612; VLA-4 expressing cells, ligand binding flow cytometry; inhibition, % (about 7 µM as worked out from the volumes in the protocol); 0.2% of 330,000 active; in the data active = inhibition above about 50%
# TAAR1 antagonist = human TAAR1 antagonism. CHO RD-HGA16 TAAR1, Fluo-8 calcium fluorescence, antagonist. 1.5% of 360,000 active. inhibition, % at 3 µM. Q96RJ0;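 active = inhibition above a per-plate cutoff, the mean inhibition of test compounds on that plate plus 3 SD, cut at about 49% in these data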;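 also: 0% = DMSO plus EC80 beta-PEA response and 100% = DMSO alone without agonist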
#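 Material: CHO RD-HGA16 cells bearing hTAAR1; compound dosing: one-point dosing, 3 µM nominal final; schedule: dye loading 75 min at 37 °C, then 30 min room temperature; measured by: calcium fluorescence with Fluo-8; control set: vehicle and agonist controls; replication: n of 1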
# * = called active by the depositor; i = inactive; ? = inconclusive; . = no result shown; + = active, no number. Hits are enriched below; roughly 2.6% of the tested compounds scored in any of these assays.
SMILES,Rce1 inhib,TAAR1 ag,Platelet DG rel,VLA-4 inh,TAAR1 antagonist
Cc1c(C)c2c(OCC(=O)Nc3ccc(CCO)cc3)cc3c(c2oc1=O)CCC(C)(C)O3,i,2.2,10.2,25.0,51.0*
CCCCOc1ccccc1C1C(C(=O)OC)=CN(CC)C=C1C(=O)OC,i,6.3,51.1*,6.8,-21.1
Cc1nccn1-c1c2c(c(C#N)c3nc4ccccc4n13)CCCC2,.,-0.1,.,.,-21.0
CCN(CC)S(=O)(=O)c1ccc2[nH]cc(C(=O)NCCN3CCCCCC3)c(=O)c2c1,i,8.7,4.2,10.3,5.5
Cn1c(=O)c2c(nc(N3CCc4ccccc4C3)n2Cc2ccccc2F)n(C)c1=O,i,10.8,2.2,-6.1,-14.0
COc1cccc(C2CC(c3cccs3)=NN2C(=O)CSc2nc3c(cnn3-c3ccc(F)cc3)c(=O)[nH]2)c1OC (centres undefined),+,.,4.9,11.6,.
Clc1ccc(CCNc2ncnc3c2nnn3Cc2ccccc2)cc1,i,37.7*,-1.6,2.5,-32.5
Cc1ccc(C(=O)OCC(=O)NC(=O)NCc2ccccc2)cc1C,.,30.4,.,12.9,50.1*
CS(=O)(=O)c1ccccc1-c1nnc(NC(=O)c2cccc(N3C(=O)CCC3=O)c2)o1,i,-0.2,2.7,-7.2,-12.1
O=C(c1cc(COc2ccc(F)c(F)c2)on1)N1CCN(C/C=C/c2ccccc2)CC1,i,3.7,-1.5,.,12.8
CCc1ccc(NC(=S)NC2CCN(Cc3ccccc3)CC2)cc1,i,27.6,-4.3,-0.8,-14.4
CCOc1ccc(N(CC(=O)N2CCOCC2)S(=O)(=O)c2ccc(F)cc2)cc1,i,3.3,-2.8,14.3,0.3
Cc1ccc(C)c(N2CCN(C(=O)C3CCN(S(=O)(=O)c4cccc5nsnc45)CC3)CC2)c1,i,14.2,-3.7,-22.3,54.3*
COc1ccc(-c2cc(C(=O)Nc3cc(S(=O)(=O)N4CCOCC4)ccc3N3CCOCC3)c3ccccc3n2)cc1,i,21.3,-2.4,-1.9,54.5*
Cc1cc(N/N=C/c2ccccc2F)nc(NCc2ccccc2)n1,i,-0.5,-18.4,4.4,-5.5
COc1cc(C(=O)OCC(=O)NC2CCCC2)cc(OC)c1OC,i,-0.7,3.8,4.0,-11.8
CC(=O)N1CCN(C(=O)c2cc(S(=O)(=O)N3CCN(c4ccccc4)CC3)ccc2Cl)CC1,.,1.1,.,.,-22.8
COc1ccc(Br)cc1C(=O)Nc1cc(C)cc(C)c1,+,1.5,0.3,-14.4,-11.2
O=C(C1CCC(C(=O)N2CCc3ccccc32)CC1)N1CCc2ccccc21 (centres undefined),i,10.2,-4.5,-9.0,-0.9
N#CC1=C(c2ccccc2)/C(=C/c2ccccc2)OC1=O,i,12.1,1.2,-1.4,57.5*
CCN(CC)C(=O)c1sc2nc(N3CCOCC3)c3c(c2c1N)CCCC3,i,7.1,-1.9,-5.1,-3.9
COCCOC(=O)c1c(C)n(C)c2ccc(OC(=O)c3c(OC)cccc3OC)cc12,i,17.6,-4.3,-11.7,49.0*
CC(C)c1cccc(-c2ccc3c(c2)S(=O)(=O)c2cccc(C(=O)NCc4ccco4)c2C3=O)c1,.,11.5,.,2.6,52.3*
Cc1nn(-c2ccccc2)c(C)c1NC(=O)COC(=O)c1cccc(OC(F)F)c1,i,14.8,-6.3,-2.3,54.9*
COc1cccc(CN(C)C(=O)c2cccc(S(=O)(=O)NCc3ccccc3)c2)c1OC,i,11.1,1.9,8.6,30.9
SMILES,Rce1 inhib,TAAR1 ag,Platelet DG rel,VLA-4 inh,TAAR1 antagonist
Cc1ccc(C(=O)NCC(c2ccco2)N2CCc3ccccc3C2)cc1 (centres undefined),i,39.9*,1.6,8.6,-10.6
CC(C)NC(=O)N(C)C[C@H]1Oc2ccc(NC(=O)Cc3ccccc3)cc2C(=O)N([C@H](C)CO)C[C@@H]1C,.,1.6,.,-7.8,-20.5
Cc1cc(C)n(CC(=O)NC2CCCCC2C)c(=O)c1C#N (centres undefined),+,2.1,-6.6,20.4,-28.1
CCN(CC)S(=O)(=O)c1cccc(NC(=O)c2ccc(SC)cc2OC)c1,i,5.1,0.2,-15.7,51.6*
Nc1nonc1C(=O)NCCNCc1cc(Br)ccc1OCc1ccccc1F,i,40.3*,-4.5,5.6,51.4*
c1csc(-c2nc3ccccc3[nH]2)c1,.,-0.5,.,1.8,-5.1
CCCN1CNC(=S)N(c2cccc(C)c2)C1,i,1.9,.,-4.3,-19.7
COc1ccc2c(c1)CC=C1C2CCC2(C)C(=O)C(=NO)CC12 (centres undefined),.,1.6,.,.,-25.3
COc1cccc(NC(=O)Nc2nc(SC(C)(C)C)ns2)c1,i,18.9,-6.0,1.4,58.9*
COc1cccc(-n2c(Cc3cc(=O)[nH]c(=O)[nH]3)nnc2SCc2cccnc2)c1,i,2.3,-2.8,41.5,-5.0
COc1ccc(CN2CCc3ccc(NC(=O)CCc4ccccc4OC)cc3C2)c(O)c1,i,6.3,-4.4,0.6,59.1*
Cc1ccc(NC(=O)CCNC(=O)c2ccc(Br)cc2)cc1S(=O)(=O)N1CCOCC1,i,1.0,13.7,9.2,-8.0
COc1ccc(/C=C2\N=C(C)N(c3ccc4ccccc4c3)C2=O)cc1OC,.,3.0,-1.2,-27.3,65.7*
COc1ccc(CCNC(=O)CSc2nc3sc(C(=O)O)c(C)c3c(=O)[nH]2)cc1OC,i,0.3,0.6,-8.3,-10.4
C[C@H](NC(=O)OCc1ccccc1)C(=O)N[C@@H](Cc1c[nH]c2ccccc12)C(=O)O,i,1.1,-0.5,18.9,16.5
CC(C)(C)[C@H]1COC(=O)[C@@H](Cc2ccc(F)cc2)CC/C=C/C[C@@H](CC(=O)N[C@@H](CO)Cc2ccccc2)C(=O)N1,.,18.8,.,7.7,52.0*
C[C@]12C=CC(=O)C=C1CC[C@@H]1[C@@H]2[C@@H](O)C[C@@]2(C)[C@H]1CC[C@]2(O)C(=O)COC(=O)CCC(=O)O,i,1.3,6.8,14.6,-26.0
Cc1ccc(-c2csc(N(CCO)CCCn3c(C(F)(F)F)nc4ccccc43)n2)cc1,i,3.6,-11.2,3.9,30.6
O=c1nc(Nc2ccccc2)oc2ccccc12,i,4.4,-18.6,1.8,-3.0
Cc1ccc2cc(CN(Cc3nnnn3C3CCCCC3)CC3CCCO3)c(=O)[nH]c2c1 (centres undefined),i,8.6,-5.7,9.1,-8.3
Nc1ccc2c3c(cccc13)-c1ccccc1-2,.,81.7*,.,.,72.1*
O=C(O)CCC(=O)NCCc1cccc(Cl)c1,i,38.2*,1.3,19.4,5.9
CCn1c(-c2cccs2)nc2ccccc21,+,3.1,?,12.7,-4.5
CCOC(=O)c1cncc(C#CCO)c1,i,1.1,15.2,-1.2,-13.6
Cc1ccc(NC(=O)COc2ccccc2CNC(C)(C)CC(C)(C)C)cc1,i,45.5*,17.6,4.1,-2.7
COc1ccc([C@H]2N[C@]3(CCCN(Cc4ccc(C(F)(F)F)cc4)C3=O)[C@H]3C(=O)N(Cc4ccccc4)C(=O)[C@@H]23)cc1,.,6.0,.,.,25.2
O=C(Nc1cccc(S(=O)(=O)N2CCOCC2)c1)c1ccccc1[N+](=O)[O-],.,0.5,.,3.2,-0.4
COc1ccc(C(CNC(=O)c2ccc(S(=O)(=O)Nc3ccc(F)cc3)cc2)N(C)C)cc1 (centres undefined),i,45.1*,11.9,0.8,16.8
COc1cccc(NC(=O)CSc2nnc(-c3ccc(C)cc3)o2)c1,i,61.3*,-1.0,8.8,50.9*

# Screening results deposited in PubChem BioAssay by several laboratories.
